# Screens as filed in PubChem BioAssay.
# This is one part of a sample in which hits are shown more often than they occur.
# Lung fibro prol – blocks proliferation of human lung fibroblasts | LL 47 human lung fibroblast viability, ATP luminescence; stronger effect = lower value | viability, % at 10 µM | 85,000 compounds, 1.1% hits | AID 719;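 active means viability at or below 50% in the single dose screen; inactive means viability above 50%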;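 further: compound exposure lasted 72 h before the ATP readout; 100% = median luminescence of untreated cell-only wells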
#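 Times – overnight cell rest, 72 h compound treatment at 37 °C · Test system – human lung fibroblast line LL 47, low passage · Amount – 1,150 cells in each well · Controls – cell-only wells, no compound · Doses – 0.1% DMSO in all compound wells · Measured by – CellTiter-Glo luminescence · Buffer or medium – IMEM plus 15% FBS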
# PTEN del growth – suppresses growth of cells with PTEN deletion; HCT116 PTEN-null viability, CellTiter-Glo, 60 h; stronger effect = lower value; viability, % at 10 µM; 140,000 compounds, 1.2% hits; AID 827;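 active means viability at or below a set limit, 4 SD under the median of all tested compounds, cut at about 3.7% in these data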;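 further: PTEN knockout HCT116 line with beta catenin targeted HCT116 as companion control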
# bCat KO growth – beta-catenin-lacking colon tumor cell growth suppression | 140,000 compounds, 1.5% hits | viability, % at 10 µM | HCT116 beta-catenin knockout viability, CellTiter-Glo, 60 h; stronger effect = lower value;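 active means viability at or under a set limit, the compound median less 4 SD, cut at about 6% in these data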;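 further: 0% = Hyamine 1622 control at 20 µM and 100% = untreated cell control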
# HUVEC prolif 384 – human endothelial cell proliferation inhibition; HUVEC proliferation, CellTiter-Glo luminescence, 72 h; stronger effect = lower value; viability, % at 10 µM (by protocol); 86,000 compounds, 1.1% hits;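 active means viability at or below 30%; inactive means viability above 30%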;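 further: 100% = median luminescence of DMSO-only cell control wells on each plate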
# H69AR inhibit – growth inhibitors of human H69AR lung tumor cells | H69AR lung tumor viability, ATP luminescence, 72 h; stronger effect = lower value | viability, % at 10 µM | 85,000 compounds, 6% hits;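 active means viability at or below 40%; inactive means viability above 40%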;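 further: multidrug resistant small cell line overexpressing MRP-1 efflux transporter; 100% = mean luminescence of untreated control wells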
# * hit, by the source's call; x = not tested or not shown.
SMILES,Lung fibro prol,PTEN del growth,bCat KO growth,HUVEC prolif 384,H69AR inhibit
COc1cc(C(=O)OCC(=O)NC2CCS(=O)(=O)C2)ccc1OCc1c(C)noc1C (configuration not stated),x,113.4,92.9,x,x
CCN(CC)c1ccc(NC(=O)c2cccc(OC)c2)c(C)c1,72.2,23.2,19.6,55.3,18.7*
CCOC(=O)Cc1csc(NC(=O)NC2(C(F)(F)F)Oc3ccccc3O2)n1,61.8,35.2,37.2,67.8,16.7*
CCOc1ccc(NC(=O)C/C(N)=N/O)cc1,95.0,96.8,92.4,94.1,95.1
Cc1c(C(=O)c2no[n+]([O-])c2C(=O)c2cnn(C)c2C)cnn1C,101.4,104.8,99.2,60.9,1.8*
Cc1cccc(C)c1Nc1nnc(SC(C)C(=O)Nc2c(C)n(C)n(-c3ccccc3)c2=O)s1 (configuration not stated),x,92.8,93.9,x,x
C=CCn1c(SCc2c(C)noc2C)nnc1C1COc2ccccc2O1 (configuration not stated),86.3,80.1,76.6,82.0,93.8
COC1(OC)N=C(NC(=O)Nc2ccccc2)C2(C#N)C(c3ccccc3)C12C#N (configuration not stated),94.4,95.9,97.0,87.0,90.3
O=C(CSc1nc2cc(Cl)ccc2s1)Nc1cccc(S(=O)(=O)N2CCOCC2)c1,x,62.8,73.6,x,x
C=CCn1c(CCNC(=O)c2ccccc2F)nnc1SCC(=O)Nc1nc2ccccc2s1,104.8,84.2,83.5,93.5,90.4
Cc1ccc2c(c1)cc(CN(Cc1cccs1)C(=O)c1ccco1)c1nnnn12,80.5,74.7,82.1,78.9,56.9
COc1ccc(N(C(=O)CCl)C(C(=O)NCCc2ccccc2)c2cccs2)cc1 (configuration not stated),x,0.7*,1.6*,x,x
CCn1cc(C2=NC(c3ccccc3)CO2)c2ccccc21 (configuration not stated),87.2,89.7,91.5,71.0,31.9*
CCOc1cc2nc(-c3ccc(OC)c(OC)c3)nc(NCCCN3CCOCC3)c2cc1OC,82.4,57.2,65.4,57.7,18.2*
O=C(CCl)Nc1cc(-c2ccccc2)nn1-c1ccccc1,6.8*,2.5*,3.6*,14.5*,1.2*
COC(=O)c1cc(OC)c(OC)cc1NC(=O)c1cc(C)on1,96.7,x,x,93.4,64.3
COc1cc(/C=C2/C(=O)c3cccc([N+](=O)[O-])c3C2=O)c(Br)cc1O,x,9.9,7.0,x,x
COc1ccc2nc(NC(=O)C3CCCN(S(=O)(=O)c4c(C)noc4C)C3)sc2c1 (configuration not stated),101.4,46.5,54.1,86.1,35.1*
CCOC(=O)C1=C(O)/C(=C\c2ccc(CNC(=O)C(=O)Nc3ccccc3)o2)N=C1C,106.0,102.5,100.5,97.9,35.9*
O=C(Cn1nc(Cl)nc1Cl)c1cc2ccccc2oc1=O,98.9,86.8,93.0,90.5,31.8*
CC(NC(=O)Cc1cccs1)C(c1cccs1)N1CCOCC1 (configuration not stated),92.5,96.8,95.5,86.6,90.9
N#C/C(=C\Nc1ccc2c(c1)OCCO2)c1nc(-c2ccccc2)cs1,x,57.8,55.8,x,x
Cc1ccc(NC2=C/C(=N/S(=O)(=O)c3cccs3)c3ccccc3C2=O)cc1,x,0.5*,1.2*,x,x
CC1(CC(=O)O)SC(=O)NC1=O (configuration not stated),109.4,99.1,117.8,103.2,91.0
N#CC(C#N)=C1C=CC=CN1/C(=C\c1ccco1)C(=O)c1ccc(-c2ccccc2)cc1,x,1.5*,1.7*,x,x
SMILES,Lung fibro prol,PTEN del growth,bCat KO growth,HUVEC prolif 384,H69AR inhibit
CCOC(=O)N1CCN(C(=O)c2ccccc2-c2ccccc2)CC1,67.5,24.2,19.9,62.3,18.8*
Cc1cc(C)cc(Nc2cc(=O)n(C3CCCCC3)c(=O)[nH]2)c1,89.1,74.7,76.7,72.8,39.4*
COc1cccc2sc(Nc3nnc(-c4ccc(F)cc4)o3)nc12,62.1,14.8,13.0,2.9*,35.3*
CCN(C(=O)COC(=O)c1cc(-c2cccc3ccccc23)nc2ccccc12)C1CCS(=O)(=O)C1 (configuration not stated),x,101.8,93.0,x,x
O=C(Nc1ccc2oc(-c3ccccc3)nc2c1)c1cccs1,91.3,77.0,79.3,84.5,38.5*
COc1ccc(OCC(=O)NCCCN2CCOCC2)cc1,98.7,101.6,98.6,97.4,90.8
C=CCn1c(=NC(=O)c2ccc(S(=O)(=O)N3CCc4ccccc4C3)cc2)sc2cc(S(N)(=O)=O)ccc21,x,1.7*,1.4*,x,x
CC(=O)Oc1cc2c(C(=O)NCCCN3CCOCC3)c(C)oc2c2ccccc12,4.3*,1.4*,0.9*,4.5*,45.4
Cc1ccccc1N=C(NOCc1ccc(Cl)cc1Cl)c1nonc1N,78.5,65.2,68.5,85.5,9.2*
CC(=O)Nc1ccc(C(=O)OCC(=O)N(Cc2ccccc2)C(C)(C)C)cc1,x,115.1,97.1,x,x
Cc1cccc(NC(=S)N/N=C2\CC(C)(C)Oc3ccc(O)cc32)c1,x,3.8*,3.9*,x,x
Cc1[nH]c2ccccc2c1/C=N/Nc1ccc([N+](=O)[O-])cc1S(=O)(=O)Nc1ccc(Cl)cc1,x,43.1,57.4,x,x
CCOC(=O)c1cc(C)sc1/N=C/C1=C(O)CCCC1=O,x,94.9,96.1,x,x
CC1CCCC(n2c(=S)[nH]c3ccccc3c2=O)C1C (configuration not stated),90.0,77.8,83.9,71.7,21.9*
COc1ccc(N2CCN(c3nc(Cl)nc(Nc4ccc(F)cc4)n3)CC2)cc1,x,52.1,61.3,x,x
COc1ccc(N/N=C(/N=Nc2nc(C)cc(=O)[nH]2)c2ccccc2)cc1,16.2*,8.0,12.6,20.7*,27.4*
O=S(=O)(NCC1CCCO1)c1ccc(S(=O)(=O)N(Cc2ccc(F)cc2)Cc2ccco2)cc1 (configuration not stated),x,86.2,87.3,x,x
O=c1ccsn1Cc1ccccc1,8.6*,5.0,1.3*,83.2,1.3*
CCc1ccc2[nH]c3nc(SCc4nnc(-c5ccc(C)cc5)o4)nnc3c2c1,44.4*,45.6,54.9,35.8,9.4*
Oc1ccc(-c2[nH]ncc2-c2ccc(Cl)cc2)c(O)c1,88.0,67.3,76.2,55.7,98.6
CC(C)COC(=O)C1C(=O)CC(C)(O)C(C(=O)OCC(C)C)C1c1cccnc1 (configuration not stated),98.3,86.5,74.7,94.3,29.4*
CCOc1cc(CNc2ccc(CNc3ncn[nH]3)cc2)ccc1OCc1ccccc1,x,65.7,51.3,x,x
COc1cc(C2C(N3C(=O)c4ccccc4C3=O)C(=O)N2c2cccc(C)c2)cc(OC)c1OC (configuration not stated),x,96.2,92.8,x,x
CCn1c(SCC(=O)Nc2cc3oc4ccccc4c3cc2OC)nnc1-c1cccs1,100.3,67.7,61.8,48.0,2.3*
COc1cc2c(cc1NC(=O)CSc1nnc(Cc3cccs3)n1Cc1ccco1)oc1ccccc12,92.2,45.6,40.4,77.9,36.5*
CCCC(=O)NC(c1cccs1)c1cc([N+](=O)[O-])c2cccnc2c1O (configuration not stated),x,4.0,5.5*,x,x
COc1ccc2[nH]c(=O)c(CN(Cc3cccs3)S(=O)(=O)c3c(C)ccc4nsnc34)cc2c1,68.7,15.5,24.6,64.6,2.7*
CCOC(=O)/C(C#N)=C1/C=CN(c2ccccc2)C=N1,103.1,94.6,97.2,97.8,39.1*
